From PubChem
PLK1 kinase inh – PLK1 (human) kinase inhibition | AID 619 | 97,000 tested, 0.53% active | recombinant PLK1 kinase, TR-FRET peptide phosphorylation | inhibition, % at 10 µM | P53350;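 active = inhibition of 50% or more in the single-concentration screen; inactive = inhibition below 50%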
PTPN22 act – LYP (human) phosphatase activation; Q9Y2R2; activation, % at 2 µM; recombinant LYP, DiFMUP fluorescence; 0 = plate median, 100 = signal doubled; 96,000 tested, 0.11% active; AID 697;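 active = activation at 2 µM above a set limit, the mean plus 5 SD, cut at about 37% in these data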
Target sequence (Q9Y2R2 whole entry, looked up): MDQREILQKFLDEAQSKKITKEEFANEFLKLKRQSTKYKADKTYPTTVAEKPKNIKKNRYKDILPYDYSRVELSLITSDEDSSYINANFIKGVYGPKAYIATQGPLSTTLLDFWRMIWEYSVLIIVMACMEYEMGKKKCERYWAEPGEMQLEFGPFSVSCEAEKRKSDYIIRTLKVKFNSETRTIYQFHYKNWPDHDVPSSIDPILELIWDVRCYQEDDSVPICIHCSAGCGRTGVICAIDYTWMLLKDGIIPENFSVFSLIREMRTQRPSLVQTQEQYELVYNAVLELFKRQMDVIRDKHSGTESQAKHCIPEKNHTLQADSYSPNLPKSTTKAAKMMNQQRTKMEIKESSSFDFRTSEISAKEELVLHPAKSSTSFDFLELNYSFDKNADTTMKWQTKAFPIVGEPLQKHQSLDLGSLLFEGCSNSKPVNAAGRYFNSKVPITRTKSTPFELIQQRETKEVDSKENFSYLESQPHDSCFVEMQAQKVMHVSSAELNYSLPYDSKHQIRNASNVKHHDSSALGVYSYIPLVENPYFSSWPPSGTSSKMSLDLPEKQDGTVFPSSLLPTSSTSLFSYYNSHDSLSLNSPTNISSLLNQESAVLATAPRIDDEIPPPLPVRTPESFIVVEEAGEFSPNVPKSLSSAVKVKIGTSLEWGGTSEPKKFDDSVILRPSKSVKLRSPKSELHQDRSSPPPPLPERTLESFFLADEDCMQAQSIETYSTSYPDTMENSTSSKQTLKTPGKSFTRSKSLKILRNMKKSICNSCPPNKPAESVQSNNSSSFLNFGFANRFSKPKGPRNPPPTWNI
PTPN22 inh 2 – LYP (human) phosphatase inhibition; recombinant LYP catalytic domain, DiFMUP fluorescence; inhibition, % at 2 µM; 96,000 tested, 0.21% active; AID 640;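 active = inhibition at 2 µM at or above a set limit, the screen mean plus 3 SD, cut at about 24% in these data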
HIV Rev-RRE inh – inhibitors of HIV-1 Rev-RRE RNA interaction | P05866 | Rev peptide-RRE RNA binding, FRET | inhibition, % at 8 µM | 97,000 tested, 0.79% active | AID 704;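 active = inhibition above the screen-wide mean plus 3 SD, cut at about 35% in these data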
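Test system – labelled RRE RNA duplex and labelled Rev peptide · Reagent – labelled Rev peptide · Doses – one concentration, 8 µM nominal · Incubation – 5 + 15 min at 25 °C · Signal – FRET fluorescence readout · Read-out basis – % inhibition of FRET ratio versus controls · Control set – DMSO wells as 0% and neomycin B wells as 100% inhibition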
PLK1 PBD inh – inhibitors of human Plk1 polo box domain binding. P53350. Plk1 PBD phosphopeptide binding, fluorescence polarization. inhibition, %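 (tested at about 20 µM)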. 97,000 tested, 0.13% active. AID 693; in the data active = inhibition above about 34%, passing the limit was not always enough
PLAP activator – activators of human placental alkaline phosphatase | 96,000 tested, 1.2% active | P05187 | purified PLAP enzyme, luminescent substrate read-out; stronger effect = higher value | activation fold at 20 µM; in the data active = activation fold above about 2
Each line names hits and unclear results; the compound was inactive in the other large screens; [ ] = another dose, or the depositor's remark. Only some compounds are listed: those with a hit (about 2.7% of all), similar ones and a draw of the others.

CCn1c2ccc(Cl)cc2c2nc3ccccc3nc21	none
CC(C)c1nc2n[nH]c(N)c2c2c1CSC(C)(C)C2	PLK1 kinase inh 59
[N-]=[N+]=CC(=O)CCCN1C(=O)c2ccccc2C1=O	none
c1ccc(CC2CCN(C3=Nc4cccc5cccc3c45)CC2)cc1	HIV Rev-RRE inh 42.1
Cc1ccc(-c2oc3ccccc3c(=O)c2O)cc1	none (no result: PLK1 kinase inh, PTPN22 act, PTPN22 inh 2, HIV Rev-RRE inh, PLK1 PBD inh)
CCC(=O)Nc1nc2n(n1)C(c1ccc(OC)cc1)C=C(c1ccccc1)N2 (stereo not given)	HIV Rev-RRE inh 44.6
Nc1nc(NC(=O)c2ccco2)nn1-c1ccccc1	none (no result: PLK1 kinase inh, PTPN22 act, PTPN22 inh 2, HIV Rev-RRE inh, PLK1 PBD inh)
O=C(NCCCN1CCc2ccccc2C1)Nc1ccc(Br)cc1	PLAP activator 2.3
COC(=O)c1cc(OC)c(OC)cc1NC(=O)CCc1ccc(C)o1	none
CCCCc1ccc(Nc2nc(CCC)cc(=O)[nH]2)cc1	none
N=c1c(C(=O)NCc2ccc(F)cc2)cc2c(=O)n3ccccc3nc2n1CC1CCCO1 (stereo not given)	none
CC(C)CNS(=O)(=O)c1ccc(S(=O)(=O)N2CCCN(Cc3ccccc3)C2)cc1	none
CC(C)OCCCNc1ncnc2c1cnn2-c1ccccc1	none (no result: PLAP activator)
CC(=O)N1C(=O)C(=C2C=C(C)OC(C)=C2)c2ccccc21	HIV Rev-RRE inh 110.2[fluorescence artefact?]
COC(=O)c1ccc(CSc2nc3ccc(C)cc3[nH]2)o1	PLAP activator 2.2
O=C(c1ccc(F)cc1)c1cn[nH]c1-c1ccccc1O	PLAP activator 2.5
COc1ccc(N=CC2=C(Nc3ccc(OC)cc3)c3c(C)nn(-c4ccccn4)c3CC2)cc1	HIV Rev-RRE inh 87[fluorescence artefact?] (no result: PLAP activator)
CCOc1ccc(C2C(C#N)=C(N)SC(N)=C2C#N)cc1OC	none (no result: PLK1 kinase inh, PTPN22 act, PTPN22 inh 2, HIV Rev-RRE inh, PLK1 PBD inh)
CCOc1ccc2nc(Nc3nc(CSc4nnnn4-c4ccccc4)cc(=O)[nH]3)nc(C)c2c1	PLAP activator 2.5
C=CCn1c(NCCO)nc2c1c(=O)n(C)c(=O)n2C	HIV Rev-RRE inh 56.0
N#C/C(=N\Nc1ccccc1Cl)C(=O)c1ccccc1	none
COc1ccc(C(=O)c2cn[nH]c2-c2cc(Cl)ccc2O)cc1	PLAP activator 2.2
COC(=O)C1=C(C)N(C)C(C)=C(C(=O)OC)C1c1ccc(C(=O)OC)cc1	none
COc1ccccc1-n1cnc2cc(C(=O)NCc3ccco3)ccc21	none (no result: PLK1 kinase inh, PTPN22 act, PTPN22 inh 2, HIV Rev-RRE inh, PLK1 PBD inh)
Cc1nn(C)cc1C1C2=C(CC(C)(C)CC2=O)N(c2ccccc2)C2=C1C(=O)CC(C)(C)C2	PLAP activator 2
Clc1ccccc1-c1nc2ccccc2c2nncn12	none
CCN(Cc1ccccc1)S(=O)(=O)c1ccc(S(=O)(=O)N2CCN(CCC#N)CC2)cc1	none (no result: PLK1 kinase inh, PTPN22 act, PTPN22 inh 2, HIV Rev-RRE inh, PLK1 PBD inh)
CCn1c(SCC(=O)N(C(C)C)C(C)C)nnc1-c1cc2ccccc2cc1O	PLAP activator 2
CCN(CC)c1ccc2cc(-c3nnc(-c4ccc(Br)cc4)o3)c(=O)oc2c1	HIV Rev-RRE inh 140[fluorescence artefact?] (no result: PLAP activator)
CCN(CC)c1ccc(/C=C/c2nc3ccccc3s2)cc1	HIV Rev-RRE inh 123[fluorescence artefact?]
COc1ccc(NC(=S)N2C3CCC2CC(NC(=O)NC24CC5CC(CC(C5)C2)C4)C3)c(OC)c1 (stereo not given)	PLAP activator 2.5
COC(=O)c1ccccc1NC(=O)CSc1nnnn1-c1ccc(C)cc1C	none
CCN1CCN(c2c(Cl)cccc2NC(=O)c2ccc3c(c2)OCCO3)CC1	none
CC(C)CC(NS(=O)(=O)c1ccc2c(c1)oc(=O)n2C)C(=O)N1CC=C(c2ccccc2)CC1 (stereo not given)	PLAP activator 2.5
Cc1cc(C)nc(NC2=NCC(=O)N2c2ccc3c(c2)OCCO3)n1	PLAP activator 2
Cc1cc(NC(=O)c2nn3cccnc3c2Cl)no1	none
Cc1ccc(C)c(N(CC(=O)NC2CCCCC2)C(=O)CCC(=O)Nc2ccccn2)c1	none
O=C1NC(c2ccco2)Nc2sc3c(c21)CCN(Cc1ccccc1)C3 (stereo not given)	HIV Rev-RRE inh 70
CCCc1cc(-n2ccnc2)n2c(nc3ccccc32)c1C#N	HIV Rev-RRE inh 117.5[fluorescence artefact?]
Cc1ccc(N2C(=O)c3n[nH]c(C)c3C2c2ccccn2)cc1 (stereo not given)	none
CN(CC(=O)NC(c1ccccc1)c1ccccc1)Cc1nc2ccccc2c(=O)[nH]1	none
O=c1cc(N2CCOCC2)[nH]c(=O)n1-c1ccc(Br)cc1	none
CCOC(=O)c1cnn(-c2ccc(Cl)cc2)c1C1CCN(C(=O)OC(C)(C)C)CC1	PLAP activator 2.3
CCN1CC2=C(OC(N)=C(C#N)C2c2cccs2)/C(=C/c2cccs2)C1 (stereo not given)	HIV Rev-RRE inh 42.1
Cc1c(Cl)cccc1N1CC(C(=O)Nc2nccs2)CC1=O (stereo not given)	PLK1 kinase inh 53.4
CCN(CC(=O)N1CCCCCC1)S(=O)(=O)c1ccc(Cl)cc1	none
Cc1cc(C(=O)NCCN2CCCCC2C)n(-c2ccccc2)n1 (stereo not given)	none
Cc1ccc2c(C)nc(Nc3nc(CSc4nnnn4-c4ccccc4)cc(=O)[nH]3)nc2c1	PLAP activator 2.2 (no result: PLK1 kinase inh, PTPN22 act, PTPN22 inh 2, HIV Rev-RRE inh, PLK1 PBD inh)
CCCn1cnc2cc(NCc3ccccn3)ccc21	none (no result: HIV Rev-RRE inh)
COc1ccc(-c2cc(=O)[nH][nH]2)cc1OC	PLAP activator 2.2
CCN(CC)CCNc1nc2c(c(=O)[nH]c(=O)n2C)n1CC(O)COc1ccc(Cl)cc1Cl (stereo not given)	PLAP activator 2
CCOC(=O)c1ccc(N2C(=O)c3n[nH]c(C)c3C2c2ccc(OC)c(OC)c2)cc1 (stereo not given)	none (no result: PLAP activator)
Nc1nc(Sc2ccc(C(F)(F)F)cc2[N+](=O)[O-])n[nH]1	PLAP activator 2
CC(=O)N1CCN(C2=Nc3cccc4cccc2c34)CC1	none (no result: PLK1 kinase inh, PTPN22 act, PTPN22 inh 2, HIV Rev-RRE inh, PLK1 PBD inh)
Cc1ccc(-c2cc(C(=O)NCC3CCCO3)no2)cc1 (stereo not given)	none
CCn1nc(-c2ccccc2)c2nc3ccccc3nc21	HIV Rev-RRE inh 89.9[fluorescence artefact?]
CC1CCc2nn(CC(=O)NC3CCCC3)cc2C1 (stereo not given)	none
CCOC(=O)C1C(=O)Nc2nc3ccccc3n2C1C(C)C (stereo not given)	none
Cc1ccc(CNCc2cc3c(C(C)(C)C)nn(-c4ccccc4)c3[nH]c2=O)cc1	PLAP activator 2.1
COc1cccc(Nc2ncccc2C(=O)NCc2ccccc2)c1	HIV Rev-RRE inh 52
CS(=O)(=O)Nc1nc2n(n1)C(c1ccccc1)C=C(c1ccc(Br)cc1)N2 (stereo not given)	HIV Rev-RRE inh 60.9
COC(=O)c1ccccc1NC(=O)N[C@@H](C)C(=O)OC	none
CCn1c(CNC(=O)COc2ccc(C(C)C)cc2)nnc1SCC(=O)Nc1ccccc1C(C)C	none
CCOc1ccc(C2C(C#N)=C(N)SC(N)=C2C#N)cc1OCC	PLAP activator 2.6 (no result: PLK1 kinase inh, PTPN22 act, PTPN22 inh 2, HIV Rev-RRE inh, PLK1 PBD inh)
Cc1ccc(C(=O)NCCN(C)C)c(C)c1	none
CCOC(=O)N1CCN(C2=Nc3cccc4cccc2c34)CC1	none
COCCN(C(=O)CSc1nnc(Nc2ccccc2F)s1)c1c(N)n(Cc2ccccc2)c(=O)[nH]c1=O	PLAP activator 2.2
Cc1ccc(O)c(-c2cc(C(F)(F)C(F)F)[nH]n2)c1	PLAP activator 2
Cn1c(=O)c2c(nc(NCCO)n2C)n(C)c1=O	none
Cc1ccc(/C=C2/CCc3c([nH]c4ccccc34)C2=O)cc1	none
COC(=O)c1ccc(-c2sc3nc(N4CCOCC4)c4c(c3c2N)CCCC4)o1	HIV Rev-RRE inh 84.6
COn1cnnc1-c1ccccc1	HIV Rev-RRE inh 40.5
